Results: ChEMBL document CHEMBL1157464, “1-[(3-Aryloxy-3-aryl)propyl]-1H-imidazoles, new imidazoles with potent activity against Candida albicans and dermatophytes. Synthesis, structure-activity relationship, and molecular modeling studies” (J Med Chem, 2008)
Values after ≈ are worked out from the molar mass of the structure shown.

What was measured:
Candida parapsilosis = assay: Antifungal activity against Candida parapsilosis ATCC 22019 at 35 degC after 48 hrs by broth microdilution test; format: functional
How it was run: (§1)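 Broth microdilution per NCCLS M27-A2. Stocks in 100% DMSO, diluted in RPMI 1640 with 0.165 M MOPS at pH 7.0; final range 0.25–128 µg/mL. Inoculum 1000–5000 cells/mL from SDA subcultures. […] C. parapsilosis ATCC22019 served as QC strain.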

Candida albicans [1] = assay: Antifungal activity against Candida albicans ATCC 10261 at 35 degC after 48 hrs by broth microdilution test; format: functional; how it was run: as §1
Candida albicans [2] = assay: Antifungal activity against Candida albicans ATCC 10261 at 35 degC after 48 to 96 hrs by broth microdilution test; format: functional
How it was run: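 Minimal fungicidal concentration for Candida. […] MFC is the lowest concentration allowing fewer than two colonies (99% killing).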

Arthrodermataceae [3] = assay: Antifungal activity against dermatophytes at 28 degC after 7 days by broth microdilution test; format: functional; conditions: 168 h
How it was run: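 Ten clinical isolates (two M. canis, five M. gypseum, three T. mentagrophytes) tested by NCCLS M38-A broth microdilution in MOPS-buffered RPMI 1640, pH 7.0, over 0.25–128 µg/mL. Conidial/hyphal suspension from PDA slants (28 °C, 7 days) adjusted to 65–70% transmittance at OD530, then diluted 1:50.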

Arthrodermataceae [4] = assay: Antifungal activity against dermatophytes at 28 degC after 5 days by broth microdilution test; conditions: for MFC: Arthrodermataceae
Arthrodermataceae [5] = assay: Antifungal activity against dermatophytes at 28 degC after 48 to 96 hrs by broth microdilution test
[6] = Lodderomyces parapsilosis, ATCC 22019, 48 h, read-out: MFC
[7] = Lodderomyces parapsilosis, ATCC 22019, 48 h, read-out: MIC
[8] = Candida albicans, ATCC 10261, 48 h, read-out: MIC
[9] = Candida albicans, ATCC 10261, 48 h, read-out: MIC50
[10] = Candida albicans, ATCC 10261, 48 h, read-out: MIC90
[11] = Candida albicans, ATCC 10261, read-out: MFC

Structure (SMILES)	MFC (Candida parapsilosis) [µg/mL]	MIC (Candida parapsilosis) [µg/mL]	MIC (Candida albicans [1]) [µg/mL]	MIC50 (Candida albicans [1]) [µg/mL]	MIC90 (Candida albicans [1]) [µg/mL]	MFC (Candida albicans [2]) [µg/mL]	MFC90 (Candida albicans [2]) [µg/mL]	MIC (Arthrodermataceae [3]) [µg/mL]	MIC50 (Arthrodermataceae [3]) [µg/mL]	MIC90 (Arthrodermataceae [3]) [µg/mL]	MFC90 (Arthrodermataceae [4]) [µg/mL]	MFC (Arthrodermataceae [4]) [µg/mL]	MFC50 (Arthrodermataceae [5]) [µg/mL]	MFC (Candida parapsilosis; [6]) [µg/mL]	MIC (Candida parapsilosis; [7]) [µg/mL]	MIC (Candida albicans [1]; [8]) [µg/mL]	MIC50 (Candida albicans [1]; [9]) [µg/mL]	MIC90 (Candida albicans [1]; [10]) [µg/mL]	MFC50 (Candida albicans [2]) [µg/mL]	MFC (Candida albicans [2]; [11]) [µg/mL]
Clc1ccc(OC(CCn2ccnc2)c2ccccc2)c(Cl)c1 (stereo in doubt; (+)-14a)	4 (≈ 11.5 µM)	0.5 (≈ 1.44 µM)	3.2 (≈ 9.22 µM)	4 (≈ 11.5 µM)	4 (≈ 11.5 µM)	7.4 (≈ 21.3 µM)	8 (≈ 23 µM)													
CNCCC(Oc1ccc(C(F)(F)F)cc1)c1ccccc1 (stereo unspecified) [FLUOXETINE]								45 (≈ 145 µM)	32 (≈ 103 µM)	64 (≈ 207 µM)	64 (≈ 207 µM)	64 (≈ 207 µM)	64 (≈ 207 µM)							
Clc1ccc(C(OCCn2ccnc2)c2ccccc2)c(Cl)c1.O=[N+]([O-])O (stereo unspecified)							>256	7	8	8	8	7.5	8	32	16	46.1	32	64	128	158
Cc1ccc(OC(CCn2ccnc2)c2ccccc2)cc1 (single isomer, unassigned; (+))	8 (≈ 27.4 µM)	1 (≈ 3.42 µM)	6.5 (≈ 22.2 µM)		8 (≈ 27.4 µM)	14.9 (≈ 51 µM)														
Clc1ccc(C(OCCn2ccnc2)c2ccc(Cl)cc2Cl)c(Cl)c1							>128							64 (≈ 154 µM)	32 (≈ 76.9 µM)	> 128	> 128	> 128	>128	> 128
Clc1ccc(OC(CCn2cncn2)c2ccccc2)c(Cl)c1 (stereo unspecified)							>128	22.4 (≈ 64.3 µM)	16 (≈ 45.9 µM)	32 (≈ 91.9 µM)	64 (≈ 184 µM)	44.8 (≈ 129 µM)	32 (≈ 91.9 µM)	64 (≈ 184 µM)	32 (≈ 91.9 µM)	> 128	> 128	> 128	>128	> 128
Fc1ccc(C(CCn2ccnc2)Oc2c(Cl)cccc2Cl)cc1 (stereo unspecified)							128 (≈ 350 µM)	6.4 (≈ 17.5 µM)	8 (≈ 21.9 µM)	8 (≈ 21.9 µM)	16 (≈ 43.8 µM)	15 (≈ 41.1 µM)	16 (≈ 43.8 µM)	32 (≈ 87.6 µM)	4 (≈ 11 µM)	36.1 (≈ 98.8 µM)	8 (≈ 21.9 µM)	64 (≈ 175 µM)	32 (≈ 87.6 µM)	78.9 (≈ 216 µM)
Cc1ccc(C(CCn2ccnc2)Oc2ccccc2)cc1 (stereo unspecified)							64 (≈ 219 µM)							32 (≈ 109 µM)	4 (≈ 13.7 µM)	20.3 (≈ 69.4 µM)	16 (≈ 54.7 µM)	32 (≈ 109 µM)	32 (≈ 109 µM)	38.4 (≈ 131 µM)
Cc1ccc(C(CCn2ccnc2)Oc2ccc(C(C)C)cc2)cc1 (stereo unspecified)							64 (≈ 191 µM)							16 (≈ 47.8 µM)	2 (≈ 5.98 µM)	16.6 (≈ 49.6 µM)	16 (≈ 47.8 µM)	32 (≈ 95.7 µM)	32 (≈ 95.7 µM)	32 (≈ 95.7 µM)
Cc1ccc(C(CCn2ccnc2)Oc2c(Cl)cccc2Cl)cc1 (stereo unspecified)							128 (≈ 354 µM)							16 (≈ 44.3 µM)	1 (≈ 2.77 µM)	42 (≈ 116 µM)	8 (≈ 22.1 µM)	128 (≈ 354 µM)	32 (≈ 88.6 µM)	62.9 (≈ 174 µM)
Clc1ccc(OC(CCn2ccnc2)c2ccccc2)c(Cl)c1 (single isomer, unassigned; (-))	8 (≈ 23 µM)	1 (≈ 2.88 µM)	11.8 (≈ 34 µM)		16 (≈ 46.1 µM)	28.6 (≈ 82.4 µM)	32 (≈ 92.2 µM)												32 (≈ 92.2 µM)	
OC(CCn1ccnc1)(c1ccccc1)c1ccccc1							128 (≈ 460 µM)							64 (≈ 230 µM)	32 (≈ 115 µM)	114 (≈ 410 µM)	128 (≈ 460 µM)	128 (≈ 460 µM)	128 (≈ 460 µM)	128 (≈ 460 µM)
CC(C)(C)c1ccc(OC(CCn2ccnc2)c2ccc(Cl)cc2)cc1 (stereo unspecified)							64 (≈ 173 µM)	9.2 (≈ 24.9 µM)	8 (≈ 21.7 µM)	16 (≈ 43.4 µM)	32 (≈ 86.7 µM)	26 (≈ 70.5 µM)	16 (≈ 43.4 µM)	4 (≈ 10.8 µM)	2 (≈ 5.42 µM)	57.1 (≈ 155 µM)	64 (≈ 173 µM)	64 (≈ 173 µM)	64 (≈ 173 µM)	64 (≈ 173 µM)
